Data taken from ChEMBL document CHEMBL1135409, “Structure-activity relationships of a novel class of endothelin-A receptor antagonists and discovery of potent and selective receptor antagonist, 2-(benzo[1,3]dioxol-5-yl)-6-isopropyloxy-4-(4-methoxyphenyl)-2H-chromene-3-carboxylic acid (S-1255). 1. Study on structure-activity relationships and …” (J Med Chem, 2002).

Assays:
[1] = molecular target: T1, Endothelin receptor type B (Sus scrofa, UniProt P35463); test: Binding affinity to endothelin B receptor measured by inhibition of [125I]ET-3 binding recombinant pig ET-B receptor expressed in COS-7 cells; assay type: cell-based
T1 sequence (P35463 whole entry): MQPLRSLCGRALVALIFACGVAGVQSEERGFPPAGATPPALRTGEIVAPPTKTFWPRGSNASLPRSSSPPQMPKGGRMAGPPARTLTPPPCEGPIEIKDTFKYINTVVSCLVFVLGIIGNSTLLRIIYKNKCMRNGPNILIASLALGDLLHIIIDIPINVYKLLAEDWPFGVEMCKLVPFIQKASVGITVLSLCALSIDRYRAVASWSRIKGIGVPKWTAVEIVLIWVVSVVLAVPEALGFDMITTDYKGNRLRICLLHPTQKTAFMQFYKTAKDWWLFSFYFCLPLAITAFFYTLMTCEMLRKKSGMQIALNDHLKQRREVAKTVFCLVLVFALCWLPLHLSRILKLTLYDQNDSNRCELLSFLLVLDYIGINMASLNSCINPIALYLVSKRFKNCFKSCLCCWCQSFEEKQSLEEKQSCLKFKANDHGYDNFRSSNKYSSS
In short: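 COS cells transfected with porcine ETB cDNA, in Hank's solution with 20 mM HEPES and protease inhibitors. Stopped by filtration on GF/C filters presoaked in 1% polyethylenimine, washed with 50 mM Tris-HCl pH 7.4, then counted. Nonspecific binding taken with 0.1 μM ET-3.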

Endothelin-1 receptor = molecular target: T2, Endothelin-1 receptor (Rattus norvegicus, UniProt P26684); test: Binding affinity for endothelin A receptor by inhibition of [125I]ET1 binding in rat aorta smooth muscle cells; assay type: tissue-based
T2 sequence (P26684 whole entry): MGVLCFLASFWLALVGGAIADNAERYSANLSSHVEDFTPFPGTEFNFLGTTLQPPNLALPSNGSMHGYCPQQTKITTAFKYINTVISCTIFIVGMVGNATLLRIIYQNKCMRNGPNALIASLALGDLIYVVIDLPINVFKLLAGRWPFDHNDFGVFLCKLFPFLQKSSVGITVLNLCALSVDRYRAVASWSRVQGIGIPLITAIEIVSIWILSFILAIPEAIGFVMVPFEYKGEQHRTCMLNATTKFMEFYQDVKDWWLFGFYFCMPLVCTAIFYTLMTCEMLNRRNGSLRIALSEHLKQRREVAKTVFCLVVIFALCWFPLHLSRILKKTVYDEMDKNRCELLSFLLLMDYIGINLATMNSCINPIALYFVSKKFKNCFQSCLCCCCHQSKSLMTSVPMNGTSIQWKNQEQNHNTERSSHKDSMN

[2] = Ratio of inhibitory concentrations at ET-B receptor relative to that of ET-A receptor

Compound | IC50 [1] | IC50 (Endothelin-1 receptor) | Ratio [2]
CCCCOc1ccc2c(c1)C(c1ccc3c(c1)OCO3)=C(C(=O)O)C(c1ccccc1OC)O2 (stereo unspecified) | 760 nM | 130 nM | –
CC(C)Oc1ccc2c(c1)C(c1ccc(O)cc1)=C(C(=O)O)C(c1ccc3c(c1)OCO3)O2 (stereo unspecified) | 4800 nM | 4.1 nM | –
CC(C)Oc1ccc2c(c1)C(c1ccc(F)cc1)=C(C(=O)O)C(c1ccc3c(c1)OCO3)O2 (stereo unspecified) | – | 8 nM | –
COc1ccc(C2=C(C(=O)O)C(c3ccc4c(c3)OCO4)Oc3ccccc32)cc1 (stereo unspecified) | 1400 nM | 86 nM | 16
O=C(O)C1=C(c2ccc3c(c2)OCO3)c2ccccc2OC1c1ccc2c(c1)OCO2 (stereo unspecified) | 710 nM | 350 nM | –
COc1ccc(C2=C(C(N)=O)C(c3ccc4c(c3)OCO4)Oc3ccc(OC(C)C)cc32)cc1 (stereo unspecified) | – | 630 nM | –
CCOC1=C(C(=O)O)C(c2ccc3c(c2)OCO3)Oc2ccccc21 (stereo unspecified) | 15000 nM | 290 nM | –
COc1ccc(C2=C(C(=O)O)C(c3ccc4c(c3)OCO4)Oc3ccc(OC(C)C)cc32)cc1 (stereo unspecified) | – | 0.51 nM | –
CCCCC1=C(C(=O)O)C(c2ccc3c(c2)OCO3)Oc2ccc(OC(C)C)cc21 (stereo unspecified) | – | – | 840
CCCCOC1=C(C(=O)O)C(c2ccc3c(c2)OCO3)Oc2ccccc21 (stereo unspecified) | 4900 nM | 66 nM | 74
CCCC[C@@H]1c2cc(OC(C)C)ccc2O[C@H](c2ccc3c(c2)OCO3)[C@H]1C(=O)O | – | 77 nM | –
CCCCOC1=C(C(=O)O)C(c2ccc3c(c2)OCO3)Oc2ccc(OC(C)C)cc21 (stereo unspecified) | – | – | 1900
CCCCC1=C(C(=O)O)[C@@H](c2ccc3c(c2)OCO3)Oc2ccc(OC(C)C)cc21 | 400 nM | 0.42 nM | 950
COc1ccc(C2=C(C(=O)NS(C)(=O)=O)C(c3ccc4c(c3)OCO4)Oc3ccc(OC(C)C)cc32)cc1 (stereo unspecified) | – | 1.8 nM | –
CC(C)Oc1ccc2c(c1)C=C(C(=O)O)C(c1ccc3c(c1)OCO3)O2 (stereo unspecified) | 52000 nM | 330 nM | 160
COc1ccc(C2=C(C(=O)O)C(c3ccc4c(c3)OCO4)Oc3c(OC)cccc32)cc1 (stereo unspecified) | 4000 nM | – | –
COc1ccc(CCOC2=C(C(=O)O)C(c3ccc4c(c3)OCO4)Oc3ccc(OC(C)C)cc32)cc1 (stereo unspecified) | 200 nM | 3 nM | –
CCCCOc1ccc(C2Oc3ccc(OCCCC)cc3C(c3ccc4c(c3)OCO4)=C2C(=O)O)cc1 (stereo unspecified) | 3600 nM | 5200 nM | –
COC1=C(C(=O)O)C(c2ccc3c(c2)OCO3)Oc2ccc(OC(C)C)cc21 (stereo unspecified) | 6400 nM | 9.1 nM | 700
COc1cccc(C2=C(C(=O)O)C(c3ccc4c(c3)OCO4)Oc3ccccc32)c1 (stereo unspecified) | 2800 nM | 700 nM | –
COc1cccc(C2=C(C(=O)O)C(c3ccc4c(c3)OCO4)Oc3ccc(OC(C)C)cc32)c1 (stereo unspecified) | 470 nM | 1.6 nM | –
CCCCC1=C(c2nnn[nH]2)C(c2ccc3c(c2)OCO3)Oc2ccc(OC(C)C)cc21 (stereo unspecified) | – | 18 nM | –

Compound | IC50 [1] | IC50 (Endothelin-1 receptor) | Ratio [2]
COc1ccccc1C1=C(C(=O)O)C(c2ccc3c(c2)OCO3)Oc2ccc(OC(C)C)cc21 (stereo unspecified) | 3500 nM | 3 nM | –
CCCCOc1ccc2c(c1)C(c1ccc3c(c1)OCO3)=C(C(=O)O)C(c1ccc(OC)c(OC)c1)O2 (stereo unspecified) | 400 nM | 810 nM | –
COc1ccc(C2=C(C(=O)O)C(c3ccc4c(c3)OCO4)Oc3ccc(C(C)C)cc32)cc1 (stereo unspecified) | 190 nM | 110 nM | 1.7
CCCCOC1=C(C(=O)O)C(c2ccc3c(c2)OCO3)Oc2ccc(OCCC)cc21 (stereo unspecified) | 520 nM | 2 nM | 260
CCCCOc1ccc2c(c1)C(c1ccc3c(c1)OCO3)=C(C(=O)O)C(c1ccc(OC3CCCC3)cc1)O2 (stereo unspecified) | 2200 nM | 4800 nM | –
CC(C)c1ccc(C2=C(C(=O)O)C(c3ccc4c(c3)OCO4)Oc3ccccc32)cc1 (stereo unspecified) | 2100 nM | 83 nM | –
CCOc1ccc2c(c1)C(c1ccc(OC)cc1)=C(C(=O)O)C(c1ccc3c(c1)OCO3)O2 (stereo unspecified) | 400 nM | 3.8 nM | 110
O=C(O)C1=C(c2ccc(Cl)cc2)c2ccccc2OC1c1ccc2c(c1)OCO2 (stereo unspecified) | 5800 nM | 800 nM | –
CC(C)Oc1ccc2c(c1)C(c1ccc(C(C)C)cc1)=C(C(=O)O)C(c1ccc3c(c1)OCO3)O2 (stereo unspecified) | 750 nM | 4.9 nM | –
CC(C)Oc1ccc2c(c1)C(c1ccc(OCc3ccccc3)cc1)=C(C(=O)O)C(c1ccc3c(c1)OCO3)O2 (stereo unspecified) | 600 nM | 6.3 nM | –
CCCCC1=C(C(=O)OC)C(c2ccc3c(c2)OCO3)Oc2ccc(OC(C)C)cc21 (stereo unspecified) | – | > 10000 nM | –
CCCOc1ccc2c(c1)OC(c1ccc3c(c1)OCO3)C(C(=O)O)=C2c1ccc(OC)cc1 (stereo unspecified) | 2300 nM | 970 nM | 2.4
COc1ccc([C@@H]2c3cc(OC(C)C)ccc3O[C@H](c3ccc4c(c3)OCO4)[C@H]2C(=O)O)cc1 | 3400 nM | 1.3 nM | –
CCCCOc1ccc2c(c1)C(c1ccc(OC)cc1)=C(C(=O)O)C(c1ccc3c(c1)OCO3)O2 (stereo unspecified) | 130 nM | 17 nM | 7.6
CC(C)Oc1ccc2c(c1)C(c1ccc3c(c1)OCO3)=C(C(=O)O)C(c1ccc(C(C)C)cc1)O2 (stereo unspecified) | 2700 nM | – | –
COC1=C(C(=O)O)[C@@H](c2ccc3c(c2)OCO3)Oc2ccc(OC(C)C)cc21 | 3500 nM | 5.2 nM | 670
CC(C)Oc1ccc2c(c1)C(OCCCC#N)=C(C(=O)O)C(c1ccc3c(c1)OCO3)O2 (stereo unspecified) | 5800 nM | 6.8 nM | –
CCCCCCCCCCOC1=C(C(=O)O)C(c2ccc3c(c2)OCO3)Oc2ccc(OC(C)C)cc21 (stereo unspecified) | 7600 nM | 130 nM | –
C=CCCCOC1=C(C(=O)O)C(c2ccc3c(c2)OCO3)Oc2ccc(OC(C)C)cc21 (stereo unspecified) | – | 0.33 nM | –
Cc1ccc(C2=C(C(=O)O)C(c3ccc4c(c3)OCO4)Oc3ccccc32)cc1 (stereo unspecified) | 6900 nM | 530 nM | –
O=C(O)C1=Cc2ccccc2OC1c1ccc2c(c1)OCO2 (stereo unspecified) | > 100000 nM | 67000 nM | –
CCCCOc1ccc2c(c1)C(c1ccc3c(c1)OCO3)=C(C(=O)O)C(c1cc(OC)ccc1OC)O2 (stereo unspecified) | 1600 nM | 160 nM | –

Compound | IC50 [1] | IC50 (Endothelin-1 receptor) | Ratio [2]
COc1ccccc1C1=C(C(=O)O)C(c2ccc3c(c2)OCO3)Oc2ccccc21 (stereo unspecified) | 31000 nM | 2200 nM | –
CCCOC1=C(C(=O)O)C(c2ccc3c(c2)OCO3)Oc2ccccc21 (stereo unspecified) | 10000 nM | 160 nM | –
CCCCOC1=C(C(=O)O)C(c2ccc3c(c2)OCO3)Oc2cccc(OCCC)c21 (stereo unspecified) | 6000 nM | – | –
CCCCC1=C(C(N)=O)C(c2ccc3c(c2)OCO3)Oc2ccc(OC(C)C)cc21 (stereo unspecified) | – | 410 nM | –
O=C(O)C1=C(c2ccccc2)c2ccccc2OC1c1ccc2c(c1)OCO2 (stereo unspecified) | > 100000 nM | 780 nM | –
CCCCOC1=C(C(=O)O)C(c2ccc3c(c2)OCO3)Oc2cc(OCCC)ccc21 (stereo unspecified) | 2800 nM | – | –
CCCCC1=C(C(=O)NS(C)(=O)=O)C(c2ccc3c(c2)OCO3)Oc2ccc(OC(C)C)cc21 (stereo unspecified) | – | 48 nM | –
CCCCCCCOC1=C(C(=O)O)C(c2ccc3c(c2)OCO3)Oc2ccc(OC(C)C)cc21 (stereo unspecified) | 410 nM | 4.7 nM | –
CC(C)Oc1ccc2c(c1)C=C(C(=O)O)[C@H](c1ccc3c(c1)OCO3)O2 | > 100000 nM | – | > 60
COc1ccc(CC2=C(C(=O)O)C(c3ccc4c(c3)OCO4)Oc3ccc(OC(C)C)cc32)cc1 (stereo unspecified) | – | 0.32 nM | –
CCOC1=C(C(=O)O)C(c2ccc3c(c2)OCO3)Oc2ccc(OC(C)C)cc21 (stereo unspecified) | 2800 nM | 2.2 nM | –
CCCOc1ccc2c(c1)C(c1ccc3c(c1)OCO3)=C(C(=O)O)C(c1ccc3c(c1)OCO3)O2 (stereo unspecified) | 80 nM | 43 nM | –
CCCCOc1ccc2c(c1)C(c1ccc3c(c1)OCO3)=C(C(=O)O)C(c1ccc(OC)cc1OC)O2 (stereo unspecified) | 35 nM | 18 nM | –
CC(C)Oc1ccc2c(c1)C(c1ccccc1)=C(C(=O)O)C(c1ccc3c(c1)OCO3)O2 (stereo unspecified) | – | 3 nM | –
CCCCOc1ccc2c(c1)C(c1ccc3c(c1)OCO3)=C(C(=O)O)C(c1cccc(OC)c1)O2 (stereo unspecified) | 160 nM | 350 nM | –
CC(C)Oc1ccc2c(c1)C(Cl)=C(C(=O)O)C(c1ccc3c(c1)OCO3)O2 (stereo unspecified) | 7200 nM | 12 nM | –
CCCCOc1ccc2c(c1)C(c1ccc3c(c1)OCO3)=C(C(=O)O)C(c1ccc(OC)cc1)O2 (stereo unspecified) | 43 nM | – | –
CC(C)Oc1ccc2c(c1)C(c1ccc3c(c1)OCO3)=C(C(=O)O)C(c1ccc3c(c1)OCO3)O2 (stereo unspecified) | 170 nM | 3.2 nM | –
COC(=O)C1=C(c2ccc(OC)cc2)c2cc(OC(C)C)ccc2OC1c1ccc2c(c1)OCO2 (stereo unspecified) | – | > 10000 nM | –
CCCCCOC1=C(C(=O)O)C(c2ccc3c(c2)OCO3)Oc2ccccc21 (stereo unspecified) | 1100 nM | 29 nM | –
CCCOc1ccc2c(c1)C(c1ccc3c(c1)OCO3)=C(C(=O)O)C(c1ccc(OC)cc1)O2 (stereo unspecified) | 72 nM | 220 nM | –
